PMC4561207 (Child's nervous system : ChNS : official journal of the …, 2015)

How the values were obtained:
[1] = Steady-state plasma pharmacokinetics, day 28 of course 1; format: in vivo, human
[2] = tested on: Plasma VEGF, bFGF, endostatin and IL8 and urine MMPs; test: Pharmacodynamic biomarkers in plasma and urine; format: in vivo, human; conditions: baseline vs day 7–14 of cycle 1, or baseline vs end of cycle 2
Outline: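 Plasma VEGF, bFGF, endostatin and IL8 and urine MMPs were measured by human immunoassays before course 1, once on days 7–14 of course 1, at each MRI scan, and at discontinuation or completion. The fold change was calculated as the later-timepoint value divided by the earlier-timepoint value.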

primary CNS tumor = test: MR diffusion and permeability perfusion imaging of tumor; format: in vivo, human
[3] = pediatric MTD of 12mg/m^2/day; cited from earlier work
[4] = tested on: progressive glioblastoma multiforme; conditions: adults, therapy initiated at 45mg; cited from earlier work
Phase I dose escalation = format: in vivo
[5] = adults treated with a 5 mg flat dose; cited from earlier work

**Q.** Which “Css,min, median” value ([1]; 20mg/m^2 QD, day 28 pre-dose trough) does the source give for `COc1cc2c(Oc3ccc4[nH]c(C)cc4c3F)ncnc2cc1OCCCN1CCCC1` [cediranib, Cediranib] here?
**A.** Its value is 11.5 ng/mL.

**Q.** What about the “Css,max, median” value ([1]; day 28, steady state, plasma) of the same molecule?
**A.** Its value is 48.0 ng/mL.

**Q.** What about the Tmax ([1]; human, plasma, oral) of the same molecule?
**A.** The Tmax was 2 to 6 h.

**Q.** And the AUC ([1]; human, plasma, oral, 32 mg/m2, steady-state AUC0—tlast, 32mg/m^2 QD, n=2)?
**A.** The AUC was 892 ng·h/mL.

**Q.** What about the AUC ([1]; human, plasma, oral, 32 mg/m2, steady-state AUC0—tlast, range, 32mg/m^2 QD, n=2) of the same molecule?
**A.** The AUC was 522 to 1260 ng·h/mL.

**Q.** What about the AUC ([1]; human, plasma, oral, 40 mg/m2, steady-state AUC0—tlast, 40mg/m^2 QD, n=1) of the same molecule?
**A.** The AUC was 770 ng·h/mL.

**Q.** What about the “changes in MMP-9, MMP-9 Dimers or MMP-9/NGAL” value [2] of the same molecule?
**A.** The value was “No significant changes”.

**Q.** And the “change in two dimensional mean permeability values” (primary CNS tumor; baseline to course 1 day 7–14, p=0.0469)?
**A.** The value was “suggested a decrease from baseline”.

**Q.** What about the “change in 2D permeability and 3D permeability values” (primary CNS tumor; baseline to end of course 2, p=0.0078 each) of the same molecule?
**A.** The value was “suggested a decrease from baseline”.

**Q.** What about the “median AUC(0-inf)” value [3] of the same molecule?
**A.** Its value is 900 ng·h/mL.

**Q.** What about the “median Cmax” value [3] of the same molecule?
**A.** Its value is 67 ng/mL.

**Q.** What about the 6-month progression-free survival [4] of the same molecule?
**A.** The 6-month progression-free survival was 26%.

**Q.** What about the “radiographic response, patients” value [4] of the same molecule?
**A.** Its value is 57%.

**Q.** What about the MTD (Phase I dose escalation; Stratum II (patients receiving EIACD), maximum dose tested 20mg/m^2/d) of the same molecule?
**A.** The MTD was “not achieved”.

**Q.** And the DLTs identified (Phase I dose escalation; human, in vivo)?
**A.** Its DLTs identified is 8.

**Q.** And the “steady-state systemic exposure (AUC)” value [5]?
**A.** Its value is 226 ng·h/mL.
